From ChEMBL document CHEMBL4177580, “New 5-HT1A, 5HT2A and 5HT2C receptor ligands containing a picolinic nucleus: Synthesis, in vitro and in vivo pharmacological evaluation” (Bioorg Med Chem, 2017)
Activity calls are given as the source filed them. No cut-off for these calls is given here.

Assays:
[1] = target: T1, Adrenergic receptor alpha-1 (Rattus norvegicus, UniProt P15823+P23944+P43140); assay: Displacement of [3H]prazosin from adrenergic alpha1 receptor in rat cerebral cortex
T1 sequence (P15823 whole entry): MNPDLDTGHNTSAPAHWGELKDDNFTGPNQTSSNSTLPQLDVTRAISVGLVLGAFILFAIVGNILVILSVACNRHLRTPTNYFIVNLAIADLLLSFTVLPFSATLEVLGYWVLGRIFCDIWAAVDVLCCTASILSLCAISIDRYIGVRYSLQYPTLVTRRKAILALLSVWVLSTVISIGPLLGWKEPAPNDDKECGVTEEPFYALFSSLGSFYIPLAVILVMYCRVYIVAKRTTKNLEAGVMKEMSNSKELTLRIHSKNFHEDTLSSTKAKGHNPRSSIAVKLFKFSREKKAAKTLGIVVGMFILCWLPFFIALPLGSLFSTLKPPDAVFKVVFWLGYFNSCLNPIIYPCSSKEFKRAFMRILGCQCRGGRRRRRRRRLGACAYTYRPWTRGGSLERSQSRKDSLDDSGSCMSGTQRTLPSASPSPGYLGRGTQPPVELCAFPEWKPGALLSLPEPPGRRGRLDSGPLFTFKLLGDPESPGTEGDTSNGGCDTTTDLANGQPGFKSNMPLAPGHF
T1 sequence (P23944 whole entry): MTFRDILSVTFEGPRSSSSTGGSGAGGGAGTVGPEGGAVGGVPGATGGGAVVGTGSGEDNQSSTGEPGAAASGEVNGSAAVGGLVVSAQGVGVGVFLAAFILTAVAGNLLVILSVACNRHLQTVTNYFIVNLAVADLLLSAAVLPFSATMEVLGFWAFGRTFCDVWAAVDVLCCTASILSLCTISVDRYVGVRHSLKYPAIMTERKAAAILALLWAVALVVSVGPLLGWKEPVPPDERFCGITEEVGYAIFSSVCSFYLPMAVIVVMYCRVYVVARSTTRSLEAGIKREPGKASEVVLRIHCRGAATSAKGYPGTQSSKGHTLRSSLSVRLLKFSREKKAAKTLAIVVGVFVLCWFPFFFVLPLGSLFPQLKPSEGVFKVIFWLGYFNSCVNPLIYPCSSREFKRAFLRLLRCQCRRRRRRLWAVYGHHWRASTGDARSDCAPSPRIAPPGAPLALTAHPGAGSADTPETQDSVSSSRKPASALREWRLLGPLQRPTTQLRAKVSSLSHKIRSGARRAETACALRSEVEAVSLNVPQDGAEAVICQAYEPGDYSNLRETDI
T1 sequence (P43140 whole entry): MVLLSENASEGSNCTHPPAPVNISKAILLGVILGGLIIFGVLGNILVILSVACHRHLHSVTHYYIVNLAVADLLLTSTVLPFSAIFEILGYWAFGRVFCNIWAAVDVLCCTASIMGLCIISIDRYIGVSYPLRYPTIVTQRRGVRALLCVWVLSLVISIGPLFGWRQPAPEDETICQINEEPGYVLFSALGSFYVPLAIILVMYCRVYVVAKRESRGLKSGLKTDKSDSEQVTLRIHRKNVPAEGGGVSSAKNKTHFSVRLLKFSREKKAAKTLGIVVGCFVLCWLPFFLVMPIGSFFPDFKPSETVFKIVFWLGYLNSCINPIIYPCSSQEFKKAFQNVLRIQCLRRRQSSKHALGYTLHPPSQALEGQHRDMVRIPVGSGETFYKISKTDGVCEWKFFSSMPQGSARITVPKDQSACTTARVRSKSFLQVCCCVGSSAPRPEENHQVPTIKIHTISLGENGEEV

Mus musculus [2] = assay: Induction of hypothermia in Swiss albino mouse assessed as reduction in body temperature at 30 mg/kg, ip measured after 60 mins post dose; assay type: functional, organism-based
Method in brief: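 Normothermic male Swiss mice; rectal thermistor readings over 180 min. Baseline is the mean of readings 60 and 30 min before dosing; readings at 30, 60, 90, 120 min post-injection; Δt = tf − ti. Test compounds i.p. (DMSO/methylcellulose); 8-OH-DPAT (5 mg/kg) and WAY 100635 (0.1 mg/kg) s.c. in water. Two-way ANOVA, Bonferroni.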

[3] = target: 5-hydroxytryptamine receptor 2A (Rattus norvegicus, UniProt P14842); assay: Displacement of [3H]ketanserin from serotonin 5-HT2A receptor in Sprague-Dawley rat brain cortex homogenates incubated for 15 mins by liquid scintillation spectrometry
Mus musculus [4] = assay: Anxiolytic-like activity in Swiss albino mouse assessed as increase in time spent in open arms at 3.75 to 15 mg/kg measured for 5 mins test period by elevated plus maze test; assay type: functional, organism-based
[5] = target: T2, 5-hydroxytryptamine receptor 2C (Rattus norvegicus, UniProt P08909); assay: Displacement of [3H]mesulergine from serotonin 5-HT2C receptor in Sprague-Dawley rat brain cortex homogenates incubated for 15 mins by liquid scintillation spectrometry
T2 sequence (P08909 whole entry): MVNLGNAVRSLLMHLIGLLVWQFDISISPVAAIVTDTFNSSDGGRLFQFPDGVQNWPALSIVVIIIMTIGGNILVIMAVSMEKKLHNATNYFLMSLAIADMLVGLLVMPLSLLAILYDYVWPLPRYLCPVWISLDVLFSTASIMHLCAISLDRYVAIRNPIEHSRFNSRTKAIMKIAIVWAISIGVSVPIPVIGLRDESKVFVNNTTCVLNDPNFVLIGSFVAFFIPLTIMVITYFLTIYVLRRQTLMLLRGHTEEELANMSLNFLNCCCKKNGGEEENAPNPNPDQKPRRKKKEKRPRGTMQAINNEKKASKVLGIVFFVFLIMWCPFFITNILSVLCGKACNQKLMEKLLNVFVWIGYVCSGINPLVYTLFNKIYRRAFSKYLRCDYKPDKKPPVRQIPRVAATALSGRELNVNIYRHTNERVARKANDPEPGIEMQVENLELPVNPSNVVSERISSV

D(2) dopamine receptor = D(2) dopamine receptor (Homo sapiens, UniProt P14416); assay: Displacement of [3H]methyl-spiperone from human recombinant dopamine D2 receptor expressed in HEK293 cells; assay type: cell-based
Rattus norvegicus = assay: In-vivo 5-HT1A receptor antagonist activity in Wistar rat assessed as reduction in 8-OH-DPAT-stimulated induction of lower lip retraction by measuring lower lip retraction score at 30 mg/kg, ip dosed 15 mins before test (reference value: 2.875 +/- 0.08183)

Sequence of 5-hydroxytryptamine receptor 2A (P14842 whole entry): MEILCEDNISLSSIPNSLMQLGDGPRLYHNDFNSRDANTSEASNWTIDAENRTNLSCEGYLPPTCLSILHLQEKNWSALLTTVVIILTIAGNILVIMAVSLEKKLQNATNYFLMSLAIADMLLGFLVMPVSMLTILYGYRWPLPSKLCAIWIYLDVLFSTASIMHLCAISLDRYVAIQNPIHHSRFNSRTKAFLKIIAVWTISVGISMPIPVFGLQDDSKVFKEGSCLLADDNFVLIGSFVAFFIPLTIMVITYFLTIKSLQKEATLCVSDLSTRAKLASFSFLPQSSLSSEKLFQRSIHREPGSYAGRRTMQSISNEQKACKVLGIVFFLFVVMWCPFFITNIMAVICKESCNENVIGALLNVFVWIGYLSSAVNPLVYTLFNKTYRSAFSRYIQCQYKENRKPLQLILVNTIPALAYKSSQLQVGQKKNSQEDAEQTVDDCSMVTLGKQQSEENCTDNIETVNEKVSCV
Sequence of D(2) dopamine receptor (P14416 whole entry): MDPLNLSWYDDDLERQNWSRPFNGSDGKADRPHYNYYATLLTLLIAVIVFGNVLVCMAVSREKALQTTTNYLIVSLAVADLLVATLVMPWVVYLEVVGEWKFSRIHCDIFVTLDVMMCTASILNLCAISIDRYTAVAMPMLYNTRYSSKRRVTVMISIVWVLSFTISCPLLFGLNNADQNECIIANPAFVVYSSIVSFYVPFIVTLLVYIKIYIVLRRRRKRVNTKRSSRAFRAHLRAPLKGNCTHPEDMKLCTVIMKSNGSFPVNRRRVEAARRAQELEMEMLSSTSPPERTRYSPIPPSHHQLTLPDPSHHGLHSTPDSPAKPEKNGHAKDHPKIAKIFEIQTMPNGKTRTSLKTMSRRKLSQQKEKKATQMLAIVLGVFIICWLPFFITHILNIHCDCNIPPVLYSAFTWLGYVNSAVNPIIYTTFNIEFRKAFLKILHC

Ki [1]: 0.031 µM
Ki [3]: 0.0741 µM
Ki [5]: > 10 µM
Ki (D(2) dopamine receptor): 0.25 µM
Compound: O=C(NCCN1CCN(c2ccc(Cl)c(Cl)c2)CC1)c1ccccn1
Activity (Mus musculus [2]): Active
Activity (Mus musculus [4]): Active
Activity_index (Rattus norvegicus): 2.3
